ChEMBL document CHEMBL3621126, “Difluoromethyl ketones: Potent inhibitors of wild type and carbamate-insensitive G119S mutant Anopheles gambiae acetylcholinesterase” (Bioorg Med Chem Lett, 2015)

Key:
Acetylcholinesterase [1] = target: T1, Acetylcholinesterase (Homo sapiens, UniProt P22303); assay: Inhibition of recombinant human AChE after 10 mins by Ellman assay
Acetylcholinesterase [2] = target: T1, Acetylcholinesterase; assay: Inhibition of recombinant human AChE after 60 mins by Ellman assay
Acetylcholinesterase [3] = target: T2, Acetylcholinesterase (Anopheles gambiae, UniProt Q869C3); assay: Inhibition of recombinant Anopheles gambiae wild type AChE after 60 mins by Ellman assay
T2 sequence (Q869C3 whole entry): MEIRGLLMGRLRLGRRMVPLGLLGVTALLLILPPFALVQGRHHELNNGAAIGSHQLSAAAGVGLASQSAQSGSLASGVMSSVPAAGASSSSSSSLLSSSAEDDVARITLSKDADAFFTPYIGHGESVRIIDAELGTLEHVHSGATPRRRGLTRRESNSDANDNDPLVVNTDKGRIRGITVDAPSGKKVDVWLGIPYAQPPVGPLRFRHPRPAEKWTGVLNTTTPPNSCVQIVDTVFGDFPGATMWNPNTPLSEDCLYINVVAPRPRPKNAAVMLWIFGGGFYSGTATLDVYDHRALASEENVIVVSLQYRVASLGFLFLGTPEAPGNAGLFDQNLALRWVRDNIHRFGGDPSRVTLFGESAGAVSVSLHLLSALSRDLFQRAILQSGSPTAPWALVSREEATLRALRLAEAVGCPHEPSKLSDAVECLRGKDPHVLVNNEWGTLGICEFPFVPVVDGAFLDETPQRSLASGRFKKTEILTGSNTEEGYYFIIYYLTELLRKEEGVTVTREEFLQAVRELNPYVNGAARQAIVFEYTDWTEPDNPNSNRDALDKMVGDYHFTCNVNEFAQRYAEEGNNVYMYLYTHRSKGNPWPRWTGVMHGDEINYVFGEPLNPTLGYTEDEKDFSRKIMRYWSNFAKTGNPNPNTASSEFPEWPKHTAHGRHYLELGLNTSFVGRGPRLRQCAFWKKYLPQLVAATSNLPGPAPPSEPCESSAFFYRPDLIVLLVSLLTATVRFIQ

[4] = Inhibition of recombinant Anopheles gambiae AChE G119S mutant after 60 mins by Ellman assay
Acetylcholinesterase [5] = target: T2, Acetylcholinesterase; assay: Inhibition of recombinant Anopheles gambiae wild type AChE after 10 mins by Ellman assay
[6] = Inhibition of Anopheles gambiae AChE G119S mutant after 10 mins by Ellman assay
Anopheles gambiae [7] = assay: Insecticidal activity against Anopheles gambiae G3 assessed as torsal contact toxicity by measuring mortality at 1000 ug/mL after 24 hrs by filter paper based method; type: functional; conditions: G3, 24 h
Method in brief: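 Adult susceptible G3 An. gambiae were tested by the WHO treated-paper tarsal contact protocol. Papers were treated with ethanolic compound solutions at 1000 µg/mL and dried overnight. Mosquitoes were exposed 1 h and mortality recorded after 24 h.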

[8] = target: Acetylcholinesterase (Anopheles gambiae) (UniProt Q869C3); assay: Inhibition of recombinant Anopheles gambiae wild type AChE by Ellman assay; conditions: TDE = time-dependent effect
Sequence of Acetylcholinesterase (Anopheles gambiae) (Q869C3 39-737 limits assumed): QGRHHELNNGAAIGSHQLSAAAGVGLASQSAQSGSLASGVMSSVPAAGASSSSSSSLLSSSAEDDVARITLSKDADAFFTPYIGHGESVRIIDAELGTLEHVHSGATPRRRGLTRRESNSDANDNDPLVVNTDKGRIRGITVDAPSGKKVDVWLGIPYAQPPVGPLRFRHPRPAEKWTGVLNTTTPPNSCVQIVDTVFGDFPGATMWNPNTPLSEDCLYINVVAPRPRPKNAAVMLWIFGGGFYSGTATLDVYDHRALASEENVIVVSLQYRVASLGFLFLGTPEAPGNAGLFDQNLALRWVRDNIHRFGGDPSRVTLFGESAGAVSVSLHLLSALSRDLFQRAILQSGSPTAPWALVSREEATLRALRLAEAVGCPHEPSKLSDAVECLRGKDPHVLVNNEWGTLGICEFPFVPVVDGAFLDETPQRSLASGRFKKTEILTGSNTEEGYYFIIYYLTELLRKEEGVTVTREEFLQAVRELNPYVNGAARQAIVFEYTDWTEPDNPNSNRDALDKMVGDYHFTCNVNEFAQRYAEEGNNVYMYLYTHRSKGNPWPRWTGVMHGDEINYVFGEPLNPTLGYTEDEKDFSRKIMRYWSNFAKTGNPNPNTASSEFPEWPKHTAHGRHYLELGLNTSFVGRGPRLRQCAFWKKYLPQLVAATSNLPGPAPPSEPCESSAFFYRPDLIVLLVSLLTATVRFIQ
Method in brief: (§1)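 Modified Ellman assay in microtiter plates with recombinant enzymes (human AChE, wild-type or G119S Anopheles gambiae AChE). Inhibitor preincubated 10 or 60 min at 23 ± 1°C, pH 7.7, 0.1% (v/v) DMSO, before adding substrate. Ten inhibitor concentrations were run alongside inhibitor-free control wells. IC50 was taken from sigmoidal plots of residual activity (v/v0) vs [I].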

Anopheles gambiae [9] = assay: Insecticidal activity against Anopheles gambiae G3 assessed as fumigation mortality at 1000 ng/mL after 24 hrs by mason jar assay; type: functional; conditions: G3, 24 h
Method in brief: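 Fumigation of adult G3 An. gambiae in a sealed 1 L vessel, with % mortality read after 24 h. Nominal concentration was calculated from the inhibitor mass delivered and the vessel volume.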

Anopheles gambiae [10] = assay: Insecticidal activity against Anopheles gambiae G3 assessed as mortality at 50 ng/insect after 24 hrs (reference value: 11 +/- 4%); type: functional
Acetylcholinesterase [11] = target: T1, Acetylcholinesterase; assay: Inhibition of recombinant human AChE by Ellman assay; conditions: TDE = time-dependent effect; method in brief: as §1
Anopheles gambiae [12] = assay: Ratio of IC50 for recombinant Anopheles gambiae AChE G119S mutant to IC50 for recombinant wild type Anopheles gambiae AChE after 60 mins
[13] = Inhibition of recombinant Anopheles gambiae AChE G119S mutant after 330 mins by Ellman assay
Method in brief: (§2)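 Recombinant G119S mutant An. gambiae AChE; modified Ellman assay in microtiter plates at 23 ± 1°C, pH 7.7, 0.1% (v/v) DMSO. Enzyme preincubated with inhibitor over a range of concentrations before substrate added; inhibitor-free controls flank 10 concentrations, right-hand control used for residual activity (v/v0). IC50 taken from sigmoidal plots of v/v0 versus [I].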

[14] = Inhibition of recombinant Anopheles gambiae AChE G119S mutant after 1380 mins by Ellman assay; method in brief: as §2
Acetylcholinesterase [15] = target: Acetylcholinesterase (Electrophorus electricus, UniProt O42275); assay: Inhibition of electric eel AChE
Sequence of Acetylcholinesterase (Electrophorus electricus, UniProt O42275) (O42275 whole entry): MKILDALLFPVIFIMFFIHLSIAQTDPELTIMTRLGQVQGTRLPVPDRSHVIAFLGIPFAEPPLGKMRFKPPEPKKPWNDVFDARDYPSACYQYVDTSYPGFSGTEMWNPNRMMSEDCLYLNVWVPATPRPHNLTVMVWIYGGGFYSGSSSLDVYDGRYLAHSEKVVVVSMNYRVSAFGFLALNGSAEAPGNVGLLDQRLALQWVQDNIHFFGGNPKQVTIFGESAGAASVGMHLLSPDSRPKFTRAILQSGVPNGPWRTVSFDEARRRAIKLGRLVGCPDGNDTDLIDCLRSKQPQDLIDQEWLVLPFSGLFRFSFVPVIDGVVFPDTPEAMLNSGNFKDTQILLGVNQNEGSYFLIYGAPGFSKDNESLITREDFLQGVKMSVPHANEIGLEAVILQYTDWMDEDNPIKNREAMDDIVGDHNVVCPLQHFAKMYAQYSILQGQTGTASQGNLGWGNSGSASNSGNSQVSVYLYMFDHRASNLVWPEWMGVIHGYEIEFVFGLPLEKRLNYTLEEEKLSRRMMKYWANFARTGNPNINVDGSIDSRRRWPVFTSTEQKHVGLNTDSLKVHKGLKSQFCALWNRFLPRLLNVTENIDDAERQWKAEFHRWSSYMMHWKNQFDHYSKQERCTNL

T1 sequence (P22303 whole entry): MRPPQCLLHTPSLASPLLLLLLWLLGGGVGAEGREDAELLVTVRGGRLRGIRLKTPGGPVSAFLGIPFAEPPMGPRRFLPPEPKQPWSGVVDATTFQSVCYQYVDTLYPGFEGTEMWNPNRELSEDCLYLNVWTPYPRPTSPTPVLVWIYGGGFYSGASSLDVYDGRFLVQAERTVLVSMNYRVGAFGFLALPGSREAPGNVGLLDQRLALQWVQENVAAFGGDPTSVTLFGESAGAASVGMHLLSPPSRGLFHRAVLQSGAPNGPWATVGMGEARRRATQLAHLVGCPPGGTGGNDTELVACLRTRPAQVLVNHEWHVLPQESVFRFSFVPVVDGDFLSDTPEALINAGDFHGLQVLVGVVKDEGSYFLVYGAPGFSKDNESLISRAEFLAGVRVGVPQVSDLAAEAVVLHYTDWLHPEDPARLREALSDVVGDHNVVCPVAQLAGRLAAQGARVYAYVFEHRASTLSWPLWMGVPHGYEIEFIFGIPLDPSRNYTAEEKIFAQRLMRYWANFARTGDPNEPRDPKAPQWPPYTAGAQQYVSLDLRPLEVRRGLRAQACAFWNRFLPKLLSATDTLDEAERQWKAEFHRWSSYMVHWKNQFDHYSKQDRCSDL

Row | SMILES | IC50 (Acetylcholinesterase [1]) | IC50 (Acetylcholinesterase [2]) | IC50 (Acetylcholinesterase [3]) | IC50 [4] | IC50 (Acetylcholinesterase [5]) | IC50 [6] | mortality at 1000 µg/mL (Anopheles gambiae [7]) | inhibition [8] | mortality at 1 µg/mL (Anopheles gambiae [9]) | mortality (Anopheles gambiae [10]) | inhibition (Acetylcholinesterase [11]) | Ratio IC50 (Anopheles gambiae [12]) | IC50 [13] | IC50 [14] | Ki (Acetylcholinesterase [15])
1 | CCCC(C)n1cc(C(=O)CF)cn1 (stereo not given) | 24200 nM | 17600 nM | 3290 nM | > 10000 nM | 3520 nM | > 10000 nM | 20% | – | – | – | – | – | – | – | –
2 | CCC(CC)n1cc(C(=O)C(F)(F)F)cn1 | 3.77 nM | 2.27 nM | 0.68 nM | 1730 nM | 2.75 nM | > 10000 nM | 40% | tde | 86% | 65% | tde | 2500 | – | – | –
3 | CCC(C)n1cc(C(=O)C(F)F)cn1 (stereo not given) | 110 nM | 85.9 nM | 25.2 nM | 185 nM | 26.3 nM | 452 nM | 50% | – | – | – | – | – | – | – | –
4 | CCC(CC)n1cc(C(=O)C(F)F)cn1 | 28.8 nM | 35.2 nM | 1.22 nM | 125 nM | 1.01 nM | 680 nM | 0% | – | 57% | 21% | – | – | 36.7 nM | 25.1 nM | –
5 | CC(=O)C(F)(F)CCC(C)(C)C | – | – | – | – | – | – | – | – | – | – | – | – | – | – | 1.6 nM
6 | O=C(c1cnn(C2CCCC2)c1)C(F)F | 208 nM | 244 nM | 134 nM | 3390 nM | 106 nM | 3220 nM | 0% | – | – | – | – | – | – | – | –
7 | CC(C)Cn1cc(C(=O)C(F)F)cn1 | 9780 nM | 11000 nM | 3950 nM | > 10000 nM | 3000 nM | > 10000 nM | – | – | – | – | – | – | – | – | –
8 | CCCC(C)n1cc(C(=O)C(F)(F)F)cn1 (stereo not given) | 7.15 nM | 8.37 nM | 2.06 nM | 2000 nM | 3.74 nM | 19900 nM | 0% | tde | – | – | tde | – | – | – | –
9 | CCC(C)n1cc(C(=O)CF)cn1 (stereo not given) | 16900 nM | 18000 nM | 2860 nM | > 10000 nM | 2750 nM | > 10000 nM | 65% | – | – | – | – | – | – | – | –
10 | CC(C)Cn1cc(C(=O)CF)cn1 | > 10000 nM | > 10000 nM | > 10000 nM | > 10000 nM | > 10000 nM | > 10000 nM | 20% | – | – | – | – | – | – | – | –
11 | CC(C)(C)c1cccc(C(=O)CF)c1 | – | – | – | – | – | > 10000 nM | 50% | – | – | – | – | – | – | – | –
12 | C[Si](C)(C)c1cccc(C(=O)C(F)(F)F)c1 | 285 nM | 92.9 nM | 257 nM | 10100 nM | 848 nM | > 10000 nM | 10% | tde | – | – | tde | – | – | – | –
